# In ChEMBL document CHEMBL5705904 (N Engl J Med, 2016):
# Active and inactive are the calls of the source. No cut-off for these calls is given here.
# Columns and labels:
# [1] = AUC(0 to 24 hrs) in human at 175 mg, po administered for 8 days by LC-MS/MS analysis; format: ADME, organism-based; settings: in vivo, time 8 day
# Procedure, shortened: (§1)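 Steady-state plasma sampling on cycle 1 day 8 in patients, predose and 0.25, 0.5, 0.75, 1, 2, 4 and 6 h post-dose, into lithium heparin. Plasma was stored at -80°C. Drug was quantified by validated LC-MS/MS against a stable labeled internal standard, using only values at or above LLOQ and nominal sampling times.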
# [2] = Tmax in human at 250 mg, po administered for 8 days by LC-MS/MS analysis; format: ADME, organism-based; settings: in vivo, time 8 day
# Procedure, shortened: (§2)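 Patient plasma sampled on cycle 1 day 8 at predose and 0.25, 0.5, 0.75, 1, 2, 4 and 6 h post-dose, in lithium heparin. […] Tmax read directly from each individual's data; summarized descriptively.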
# [3] = Apparent oral clearance in human at 250 mg, po administered for 8 days by LC-MS/MS analysis; format: ADME, organism-based; settings: in vivo, time 8 day; procedure, shortened: as §1
# [4] = target: T1, Tyrosine-protein kinase TXK (Homo sapiens, UniProt P42681); test: Inhibition of recombinant TXK (unknown origin) preincubated for 1 hr in presence of ATP by Z-Lyte assay
# T1 sequence (P42681 whole entry): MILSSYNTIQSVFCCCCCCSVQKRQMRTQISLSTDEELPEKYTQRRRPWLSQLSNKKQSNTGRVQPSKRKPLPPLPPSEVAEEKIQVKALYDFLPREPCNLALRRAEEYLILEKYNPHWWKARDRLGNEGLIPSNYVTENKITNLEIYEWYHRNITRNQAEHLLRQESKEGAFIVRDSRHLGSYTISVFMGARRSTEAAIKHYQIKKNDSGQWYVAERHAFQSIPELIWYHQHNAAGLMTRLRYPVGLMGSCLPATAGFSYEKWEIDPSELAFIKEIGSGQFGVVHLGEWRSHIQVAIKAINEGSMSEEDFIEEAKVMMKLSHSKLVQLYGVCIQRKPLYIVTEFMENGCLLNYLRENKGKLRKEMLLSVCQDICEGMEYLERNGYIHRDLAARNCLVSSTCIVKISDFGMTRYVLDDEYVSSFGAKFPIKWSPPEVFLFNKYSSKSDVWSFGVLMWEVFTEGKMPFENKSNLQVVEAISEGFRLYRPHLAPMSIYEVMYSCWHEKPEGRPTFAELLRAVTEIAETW
# [5] = Half life in human at 100 mg, po administered for 8 days by LC-MS/MS analysis; format: ADME, organism-based; settings: in vivo, time 8 day; procedure, shortened: as §1
# [6] = Tmax in human at 400 mg, po administered for 8 days by LC-MS/MS analysis; format: ADME, organism-based; settings: in vivo, time 8 day; procedure, shortened: as §2
# [7] = AUC(0 to 6 hrs) in human at 100 mg, po administered for 8 days by LC-MS/MS analysis; format: ADME, organism-based; settings: in vivo, time 8 day; procedure, shortened: as §1
# [8] = Terminal elimination half life in human at 100 mg, po BID administered for 8 days by LC-MS/MS analysis; format: ADME, organism-based; settings: in vivo, time 8 day, read-out: LambdaZ (converted)
# [9] = Half life in human at 250 mg, po administered for 8 days by LC-MS/MS analysis; format: ADME, organism-based; settings: in vivo, time 8 day; procedure, shortened: as §1
# [10] = AUC(0 to infinity) in human at 100 mg, po administered for 8 days by LC-MS/MS analysis; format: ADME, organism-based; settings: in vivo, time 8 day; procedure, shortened: as §1
# [11] = AUC(0 to 24 hrs) in human at 400 mg, po administered for 8 days by LC-MS/MS analysis; format: ADME, organism-based; settings: in vivo, time 8 day; procedure, shortened: as §1
# [12] = AUC(0 to 24 hrs) in human at 100 mg, po BID administered for 8 days by LC-MS/MS analysis; format: ADME, organism-based; settings: in vivo, time 8 day; procedure, shortened: as §1
# [13] = AUC(0 to 12 hrs) in human at 250 mg, po administered for 8 days by LC-MS/MS analysis; format: ADME, organism-based; settings: in vivo, time 8 day; procedure, shortened: as §1
# [14] = Cmax in human at 100 mg, po administered for 8 days by LC-MS/MS analysis; format: ADME, organism-based; settings: in vivo, time 8 day; procedure, shortened: as §1
# [15] = Tmax in human at 100 mg, po administered for 8 days by LC-MS/MS analysis; format: ADME, organism-based; settings: in vivo, time 8 day; procedure, shortened: as §2
# [16] = AUC(0 to 6 hrs) in human at 250 mg, po administered for 8 days by LC-MS/MS analysis; format: ADME, organism-based; settings: in vivo, time 8 day; procedure, shortened: as §1
# [17] = target: Proto-oncogene tyrosine-protein kinase Src (Homo sapiens, UniProt P12931); test: Inhibition of recombinant SRC (unknown origin) preincubated for 1 hr in presence of ATP by Z-Lyte assay
# [18] = AUC(0 to 6 hrs) in human at 175 mg, po administered for 8 days by LC-MS/MS analysis; format: ADME, organism-based; settings: in vivo, time 8 day; procedure, shortened: as §1
# [19] = target: Tyrosine-protein kinase Fgr (Homo sapiens, UniProt P09769); test: Inhibition of recombinant FGR (unknown origin) preincubated for 1 hr in presence of ATP by Z-Lyte assay
# Procedure, shortened: (§3)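 Recombinant kinase activity was measured by Z'-LYTE with ATP at each enzyme's Km. Inhibitor came from a 10 mM DMSO stock and was tested at 10 concentrations. Compound was preincubated with kinase for 1 h before ATP addition started the reaction, for about 2 h total compound-kinase exposure. IC50 is from 2–3 independent experiments.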
# [20] = target: Tyrosine-protein kinase Blk (Homo sapiens, UniProt P51451); test: Inhibition of recombinant BLK (unknown origin) preincubated for 1 hr in presence of ATP by Z-Lyte assay; procedure, shortened: as §3
# [21] = AUC(0 to 24 hrs) in human at 250 mg, po administered for 8 days by LC-MS/MS analysis; format: ADME, organism-based; settings: in vivo, time 8 day; procedure, shortened: as §1
# [22] = Cmax in human at 175 mg, po administered for 8 days by LC-MS/MS analysis; format: ADME, organism-based; settings: in vivo, time 8 day; procedure, shortened: as §1
# [23] = Apparent oral clearance in human at 175 mg, po administered for 8 days by LC-MS/MS analysis; format: ADME, organism-based; settings: in vivo, time 8 day; procedure, shortened: as §1
# [24] = AUC(0 to 24 hrs) in human at 100 mg, po administered for 8 days by LC-MS/MS analysis; format: ADME, organism-based; settings: in vivo, time 8 day; procedure, shortened: as §1
# [25] = Drug accumulation in human at 100 to 400 mg, po administered for 6 hrs by LC-MS/MS analysis; format: ADME, organism-based; settings: in vivo, dose 100-400 mg
# [26] = target: Tyrosine-protein kinase BTK (Homo sapiens) (UniProt Q06187); settings: Platelet, dose 25-1000 nM, time 30.0 min
# [27] = Half life in human at 400 mg, po administered for 8 days by LC-MS/MS analysis; format: ADME, organism-based; settings: in vivo, time 8 day; procedure, shortened: as §1
# [28] = target: Tyrosine-protein kinase HCK (Homo sapiens, UniProt P08631); test: Inhibition of recombinant HCK (unknown origin) preincubated for 1 hr in presence of ATP by Z-Lyte assay; procedure, shortened: as §3
# [29] = Apparent oral clearance in human at 400 mg, po administered for 8 days by LC-MS/MS analysis; format: ADME, organism-based; settings: in vivo, time 8 day; procedure, shortened: as §1
# [30] = AUC(0 to 6 hrs) in human at 100 mg, po BID administered for 8 days by LC-MS/MS analysis; format: ADME, organism-based; settings: in vivo, time 8 day; procedure, shortened: as §1
# [31] = AUC(0 to infinity) in human at 100 mg, po BID administered for 8 days by LC-MS/MS analysis; format: ADME, organism-based; settings: in vivo, time 8 day; procedure, shortened: as §1
# Tyrosine-protein kinase HCK, sequence (P08631 whole entry): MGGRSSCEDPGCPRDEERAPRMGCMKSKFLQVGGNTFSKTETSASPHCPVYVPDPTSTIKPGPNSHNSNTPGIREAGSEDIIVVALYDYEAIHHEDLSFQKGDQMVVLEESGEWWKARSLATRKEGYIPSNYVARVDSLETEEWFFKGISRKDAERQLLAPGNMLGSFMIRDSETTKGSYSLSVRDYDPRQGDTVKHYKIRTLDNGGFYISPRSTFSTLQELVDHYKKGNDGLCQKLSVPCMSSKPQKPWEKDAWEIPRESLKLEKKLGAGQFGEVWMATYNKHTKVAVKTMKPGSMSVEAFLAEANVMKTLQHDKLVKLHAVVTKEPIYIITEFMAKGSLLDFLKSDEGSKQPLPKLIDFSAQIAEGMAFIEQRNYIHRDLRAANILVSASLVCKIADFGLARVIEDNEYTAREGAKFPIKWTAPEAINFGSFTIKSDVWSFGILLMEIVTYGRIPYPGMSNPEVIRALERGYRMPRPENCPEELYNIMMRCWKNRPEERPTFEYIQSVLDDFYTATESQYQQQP
# Tyrosine-protein kinase Fgr, sequence (P09769 whole entry): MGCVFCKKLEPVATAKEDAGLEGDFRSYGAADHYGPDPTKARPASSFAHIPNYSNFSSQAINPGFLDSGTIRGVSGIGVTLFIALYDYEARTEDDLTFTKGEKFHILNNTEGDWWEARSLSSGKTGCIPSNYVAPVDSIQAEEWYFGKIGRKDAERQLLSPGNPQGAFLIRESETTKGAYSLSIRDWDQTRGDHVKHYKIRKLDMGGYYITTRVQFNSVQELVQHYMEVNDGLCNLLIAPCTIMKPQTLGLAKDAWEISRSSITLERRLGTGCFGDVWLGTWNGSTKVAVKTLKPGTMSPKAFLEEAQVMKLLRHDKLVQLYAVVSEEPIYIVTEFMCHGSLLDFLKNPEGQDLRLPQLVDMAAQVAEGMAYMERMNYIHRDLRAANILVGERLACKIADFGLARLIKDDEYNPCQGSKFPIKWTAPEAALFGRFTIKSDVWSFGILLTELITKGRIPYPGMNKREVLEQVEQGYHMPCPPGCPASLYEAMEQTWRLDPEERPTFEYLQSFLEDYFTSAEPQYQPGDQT
# Tyrosine-protein kinase BTK (Homo sapiens), sequence (Q06187 whole entry): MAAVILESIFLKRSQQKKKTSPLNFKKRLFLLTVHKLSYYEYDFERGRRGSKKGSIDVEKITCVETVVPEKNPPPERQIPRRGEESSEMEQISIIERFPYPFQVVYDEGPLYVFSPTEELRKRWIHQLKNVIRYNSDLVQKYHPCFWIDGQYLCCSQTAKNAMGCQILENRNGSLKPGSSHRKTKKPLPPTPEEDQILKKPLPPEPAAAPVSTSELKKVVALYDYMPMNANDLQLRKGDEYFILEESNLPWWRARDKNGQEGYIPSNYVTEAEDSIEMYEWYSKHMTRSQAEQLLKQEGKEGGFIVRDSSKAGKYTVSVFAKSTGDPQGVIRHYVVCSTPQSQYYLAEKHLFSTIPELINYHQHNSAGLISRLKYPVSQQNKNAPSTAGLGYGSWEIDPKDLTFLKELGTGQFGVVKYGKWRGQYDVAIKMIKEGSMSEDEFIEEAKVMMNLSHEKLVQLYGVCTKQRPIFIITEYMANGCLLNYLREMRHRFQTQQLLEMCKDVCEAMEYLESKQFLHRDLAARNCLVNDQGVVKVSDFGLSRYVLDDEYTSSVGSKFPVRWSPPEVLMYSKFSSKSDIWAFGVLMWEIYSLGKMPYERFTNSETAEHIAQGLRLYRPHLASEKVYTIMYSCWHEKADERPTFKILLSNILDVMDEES
# Tyrosine-protein kinase Blk, sequence (P51451 whole entry): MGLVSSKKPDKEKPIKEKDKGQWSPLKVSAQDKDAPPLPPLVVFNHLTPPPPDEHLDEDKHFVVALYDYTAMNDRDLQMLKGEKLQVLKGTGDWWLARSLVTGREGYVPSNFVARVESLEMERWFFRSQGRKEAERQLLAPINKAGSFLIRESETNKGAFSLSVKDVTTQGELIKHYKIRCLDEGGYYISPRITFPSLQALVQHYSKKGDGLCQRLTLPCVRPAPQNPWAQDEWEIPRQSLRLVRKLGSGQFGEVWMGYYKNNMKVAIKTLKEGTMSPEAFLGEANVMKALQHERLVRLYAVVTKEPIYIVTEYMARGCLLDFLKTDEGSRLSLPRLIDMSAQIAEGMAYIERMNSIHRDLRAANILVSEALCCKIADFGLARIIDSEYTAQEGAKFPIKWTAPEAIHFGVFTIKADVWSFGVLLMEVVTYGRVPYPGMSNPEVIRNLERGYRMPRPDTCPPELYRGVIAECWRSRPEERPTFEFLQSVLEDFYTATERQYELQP
# Proto-oncogene tyrosine-protein kinase Src, sequence (P12931 2-536 limits assumed): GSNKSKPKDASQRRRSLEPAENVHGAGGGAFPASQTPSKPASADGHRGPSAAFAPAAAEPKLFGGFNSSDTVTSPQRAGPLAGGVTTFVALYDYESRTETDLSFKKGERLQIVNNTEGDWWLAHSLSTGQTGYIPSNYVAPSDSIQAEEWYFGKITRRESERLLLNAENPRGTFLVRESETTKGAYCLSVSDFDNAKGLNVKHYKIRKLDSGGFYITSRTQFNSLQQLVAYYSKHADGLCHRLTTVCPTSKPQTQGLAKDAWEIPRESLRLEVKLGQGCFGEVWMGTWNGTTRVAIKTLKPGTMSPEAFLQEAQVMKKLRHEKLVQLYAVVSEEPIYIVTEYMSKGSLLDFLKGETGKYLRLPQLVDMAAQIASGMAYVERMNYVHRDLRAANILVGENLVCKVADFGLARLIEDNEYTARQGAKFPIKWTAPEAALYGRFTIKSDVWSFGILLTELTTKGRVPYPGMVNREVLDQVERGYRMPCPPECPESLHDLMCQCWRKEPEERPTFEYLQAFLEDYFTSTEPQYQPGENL
smiles,measurement,setting,value
CC#CC(=O)N1CCC[C@H]1c1nc(-c2ccc(C(=O)Nc3ccccn3)cc2)c2c(N)nccn12 [ACALABRUTINIB],AUC at 192 h,[1],1160 ng·h/mL
same,Tmax,[2],1.1 h
same,CL/F,[3],2170 mL/min
same,IC50,[4],0.368 µM
same,half-life,[5],1.16 h
same,Tmax,[6],0.92 h
same,AUC at 192 h,[7],584 ng·h/mL
same,k el at 192 h,[8],0.000188 s⁻¹
same,half-life,[9],0.941 h
same,AUC(0-inf),[10],603 ng·h/mL
same,AUC at 192 h,[11],1870 ng·h/mL
same,AUC at 192 h,[12],1850 ng·h/mL
same,AUC at 192 h,[13],2310 ng·h/mL
same,Cmax,[14],529 ng/mL
same,Tmax,[15],0.81 h
same,AUC at 192 h,[16],1990 ng·h/mL
same,IC50,[17],> 1 µM
same,AUC at 192 h,[18],1140 ng·h/mL
same,IC50,[19],> 1 µM
same,IC50,[20],> 1 µM
same,AUC at 192 h,[21],2310 ng·h/mL
same,Cmax,[22],805 ng/mL
same,CL/F,[23],3550 mL/min
same,AUC at 192 h,[24],603 ng·h/mL
same,Drug uptake,[25],Not Active
same,inhibition,[26],inactive
same,half-life,[27],1.39 h
same,IC50,[28],> 1 µM
same,CL/F,[29],5200 mL/min
same,AUC at 192 h,[30],826 ng·h/mL
same,AUC(0-inf),[31],927 ng·h/mL
